A selection: hits, their analogues and other compounds. The true share with any hit is near 12%.
PKD1 kinase inh: inhibitors of human PKD1 kinase, biochemical, fluorescence polarization. PKD1 kinase fluorescence polarization assay. AID 797, 2007. 200,000 tested, 0.056% active. inhibition, % (test concentration not listed)
Wee1 degr inh: Wee1 degradation inhibitors, primary screen, cell-based, HeLa, Wee1K328M-luciferase, luminescence; Wee1-like protein kinase (Homo sapiens), P30291; HeLa Luc-Wee1K328M stability; 100% = proteasome inhibitor MG132 effect; reporter increase, % at 5 µM; 220,000 tested, 1.2% active; AID 1321, 2008;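 active means activation above the mean of all tested compounds plus 3 SD, set per screening run, cut at about 8.8% in these data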;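 further: cells exposed to compound for 20 h before luminescence read; 0% = DMSO alone and 100% = MG132 at 30 µM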
Arbovirus anti: antivirals against arbovirus infection, primary screen, cell-based, full library, 10K replicate subset | arbovirus infection cell-based antiviral screen | inhibition, % at 10 µM | 200,000 tested, 0.37% active | AID 1251, 2008; in the data active means inhibition above about 30%
Rad51 HR inh: human RAD51 strand exchange inhibitors, primary screen, biochemical, fluorescence. hRad51 DNA strand exchange, fluorescence dequenching. 200,000 tested, 0.085% active. inhibition, % at 10 µM;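 active means inhibition above 40% at the single screening dose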;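 further: 0% = DMSO control wells and 100% = blanks with heterologous ssDNA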
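Material: hRad51 filaments on single-stranded DNA; Reagent: Donor/quencher-labelled 47-bp dsDNA substrate; Compound: 10 µM final, single point; Schedule: 37 °C 15-min filament assembly, 30-min compound preincubation, 15-min exchange; Technique: FRET fluorescence, excitation 485 nm, emission 520 nm; Benchmarks: control wells and blank wells on each plate.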
Lmaj promast: Leishmania major promastigote growth inhibition, primary screen. Leishmania major promastigotes, resazurin fluorescence viability. inhibition, % at 10 µM. 200,000 tested, 9% active;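 further: promastigotes grown with compound for 44 hours at 28 °C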
CHOP inhibitor: inhibitors of CHOP promoter induction, primary screen, cell-based, unfolded protein response, luciferase reporter | CHO-K1 CHOP-promoter luciferase, tunicamycin-induced, 15-18 h | inhibition, % at 10 µM | 220,000 tested, 3.8% active;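 active means compounds that reduced the stress-induced luciferase reporter signal by more than about 70% of percent inhibition, limit read from the data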;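 further: 0% = tunicamycin plus vehicle and 100% = wells without tunicamycin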
* hit, by the source's call; nt = no result given. Unless noted, no stated cut-off is given here; in the data, active means inhibition above about 50%; inactive means the rest.

SMILES	PKD1 kinase inh	Wee1 degr inh	Arbovirus anti	Rad51 HR inh	Lmaj promast	CHOP inhibitor
c1ccc(Cn2ccnc2)cc1	-4	2	5	2	-8	8
O=C(COc1ccccc1F)N1CCN(CCN2C(=O)c3cccc4cccc(c34)C2=O)CC1	1	0	-4	-31	44	16
CCC(C)N1C(=O)/C(=C\c2cnc(N(C)C)nc2)C(=O)NC1=S (centres undefined)	11	5	2	-1	14	-8
C=C(C=O)C[C@@H]1C[C@H](O)C2OC3C[C@]4(C)OC5/C=C\CC6OC7C(CC=CCC6OC5CCCC4OC3CC2O1)OC1CC2OC3CC(=O)OC3C[C@@H](C)C[C@@]2(C)OC1C[C@@H]7C (some centres undefined)	nt	nt	nt	8	nt	107*
CN1CCN(Cc2ccccc2Sc2ccccc2)CC1	-6	-2	-23	nt	100*	17
CC(C)c1ccc(N=Cc2c(O)n(C3CC3)c(=S)[nH]c2=O)cc1	nt	-1	nt	nt	nt	84*
CCOC(=O)c1c(N)n(CCCOC(=O)c2ccco2)c2nc3ccccc3nc12	-3	0	-1	10	82*	nt
COc1ccc(CNC(C)Cc2cccs2)cc1 (centres undefined)	2	1	7	-1	77*	-10
CCN(CC)CCOC(=O)C(O)(c1ccccc1)c1ccccc1	-3	0	10	6	-4	8
O=C1NC(=O)C(CCc2ccncc2)(Cc2cccc(Cl)c2Cl)C(=O)N1c1ccc(Br)cc1 (centres undefined)	7	1	8	1	92*	34
Cc1ccc(Cl)cc1N1CCN(CCN)CC1	-11	-2	-7	11	100*	66
Clc1ccc(OCC#CCN2CCCCCC2)cc1	-6	-2	2	nt	85*	2
COCCNC(=O)c1c(NC(=O)c2ccc(Br)o2)n(Cc2ccccc2)c2nc3ccccc3nc12	-13	1	1	nt	14	20
COc1cc(N2CCOCC2)ccc1/C=C1\C(=O)NC(=O)N(Cc2ccc3c(c2)OCO3)C1=O	-11	3	-3	-57	-1	-23
CCC(=NCCCN(CC)CC)c1c(O)n(C2CCCCC2)c(=O)[nH]c1=O	-3	0	-4	-6	92*	14
O=C(Oc1c(Cl)cc(Cl)c2ccccc12)N1CCCCC1	-1	1	10	-1	37	77*
COCCOC(=O)c1c(N)n(Cc2ccco2)c2nc3ccccc3nc12	-8	2	nt	nt	21	nt
Cc1cccn2c(=O)c3c(nc12)N1CCc2ccccc2C1C1(C3)C(=O)NC(=O)N(C)C1=O (centres undefined)	3	-4	-34	-4	50*	25
O=C(COc1ccccc1)N1CCN(CCN2C(=O)c3cccc4cccc(c34)C2=O)CC1	2	-4	0	6	58*	-3
CN1C2CCC1CC(OC(c1ccccc1)c1ccc(Cl)cc1)C2 (centres undefined)	nt	nt	nt	nt	nt	8
CCc1ccc(-c2nn(Cc3ccccc3)cc2C=O)cc1	0	-1	-6	-2	18	20
CCc1ccc(N2C(=O)NC(=O)/C(=C\c3cccn3CCOc3ccc(C(C)C)cc3)C2=O)cc1	-15	0	-7	-5	95*	87*
CCC(C)N1C(=O)/C(=C\c2ccc(N3CCCCCC3)cc2)C(=O)NC1=S (centres undefined)	14	1	2	-74	93*	71*
Cc1ccc(OCC(=O)N2CCN(C3CCC(c4ccccc4)CC3)CC2)cc1 (centres undefined)	-2	-2	-12	nt	57*	93*
O=C1NCN(c2ccccc2)C12CCN(CC1COc3ccccc3O1)CC2 (centres undefined)	nt	nt	nt	nt	nt	-4
CN1/C(=C\C=C2C(=O)NC(=O)NC2=O)C(C)(C)c2ccccc21	-7	1	-24	-252	2	16
CN(C)/C=C1/C(=O)NC(=O)N(CCNc2ncc(C(F)(F)F)cc2Cl)C1=O	-2	-3	3	-21	-6	12
CCOC(=O)C1(c2ccccc2)CCN(CCC(C#N)(c2ccccc2)c2ccccc2)CC1	nt	nt	nt	-4	nt	nt
CCc1cc(=O)[nH]c(SCCCF)n1	6	-3	1	-3	3	10
CC(C)=CCc1c(O)cc2c(c1O)C(=O)CC(c1ccc(O)cc1)O2 (centres undefined)	nt	nt	nt	10	nt	77*

Compound activity as filed in PubChem.
